Source: ChEMBL document CHEMBL3817776, “Discovery and Structure-Activity Relationships of the Neoseptins: A New Class of Toll-like Receptor-4 (TLR4) Agonists” (J Med Chem, 2016)
Calls of active or inactive are those of the source. How the calls were made is not given here.

Molecular target: T1, Toll-like receptor 4 (Mus musculus) (UniProt Q9QUK6)
T1 sequence (whole entry): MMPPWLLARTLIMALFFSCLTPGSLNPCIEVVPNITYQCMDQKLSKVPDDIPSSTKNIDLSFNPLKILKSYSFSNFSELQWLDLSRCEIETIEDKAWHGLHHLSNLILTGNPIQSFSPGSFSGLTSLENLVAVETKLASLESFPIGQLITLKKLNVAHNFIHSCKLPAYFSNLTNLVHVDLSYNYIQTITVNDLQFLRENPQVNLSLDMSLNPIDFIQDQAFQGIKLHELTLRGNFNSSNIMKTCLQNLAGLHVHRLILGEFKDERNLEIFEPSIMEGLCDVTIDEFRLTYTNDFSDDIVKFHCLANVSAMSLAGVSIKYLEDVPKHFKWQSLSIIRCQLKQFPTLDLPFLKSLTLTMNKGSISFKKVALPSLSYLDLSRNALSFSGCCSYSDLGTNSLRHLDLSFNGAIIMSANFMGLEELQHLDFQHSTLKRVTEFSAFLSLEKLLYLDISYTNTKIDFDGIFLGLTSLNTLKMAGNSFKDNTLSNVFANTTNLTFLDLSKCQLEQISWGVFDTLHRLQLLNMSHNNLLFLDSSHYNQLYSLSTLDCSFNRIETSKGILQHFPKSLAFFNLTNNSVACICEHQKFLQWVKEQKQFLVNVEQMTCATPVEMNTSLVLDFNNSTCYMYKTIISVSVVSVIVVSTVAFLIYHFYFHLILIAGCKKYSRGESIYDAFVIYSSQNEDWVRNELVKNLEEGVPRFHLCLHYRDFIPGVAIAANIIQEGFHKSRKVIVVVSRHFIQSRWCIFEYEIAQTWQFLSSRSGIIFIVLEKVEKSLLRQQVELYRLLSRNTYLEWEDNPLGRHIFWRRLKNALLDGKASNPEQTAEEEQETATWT
Experiment: Agonist activity at TLR4 in C57BL/6J mouse macrophages assessed as stimulation of TNFalpha release at 50 uM after 4 hrs by ELISA
Summary of the method: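 Peritoneal macrophages from wild-type C57BL/6J mice, collected by PBS lavage and cultured in DMEM/10% FBS at 37 °C, 5% CO2. Seeded at 1 × 10^5 cells/well and treated 4 h with compound in DMSO (0.5% final) beside ultra-pure LPS and DMSO controls. Supernatant TNF-α measured by ELISA; mean of triplicates.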

**Q.** `CC(C)C[C@H](N)C(=O)OC(C)(C)C` was tested. Which Activity did it give?
**A.** Active

**Q.** With `CC(C)(C)OC(=O)[C@H](CCc1ccccc1)NC(=O)c1cccc(OCCc2ccc(O)cc2)c1` as the compound, how does the Activity read?
**A.** inactive

**Q.** Which Activity does the source give for `CC(C)(C)OC(=O)[C@H](CCc1ccccc1)NC(=O)c1ccc(N)c(COc2ccc(O)cc2)c1` here?
**A.** Active

**Q.** `CN(C)c1ccc(C(=O)N[C@@H](CCc2ccccc2)C(=O)OC(C)(C)C)cc1CCc1ccc(O)cc1` was tested. Which Activity did it give?
**A.** inactive

**Q.** How did the Activity turn out when `N[C@@H](Cc1ccccc1)C(=O)Nc1ccc(C(=O)N[C@@H](CCc2ccccc2)C(=O)O)cc1OCCc1ccc(O)cc1` was run?
**A.** Active

**Q.** For `CC(C)(C)OC(=O)[C@H](CCc1ccccc1)NC(=O)c1ccc(N)c(CCc2ccccc2O)c1`, which Activity is on record?
**A.** inactive

**Q.** With `CC(C)(C)OC(=O)[C@H](CCc1ccccc1)NC(=O)c1ccc(N)c(Cc2ccc(O)cc2)c1` as the compound, how does the Activity read?
**A.** inactive

**Q.** How did the Activity turn out when `CCC(C)(C)OC(=O)[C@H](CCc1ccccc1)NC(=O)c1ccc(N)c(CCc2ccc(O)cc2)c1` was run?
**A.** Active

**Q.** With `CC(C)(C)OC(=O)[C@H](CCc1ccccc1)NC(=O)c1ccc(N)c(OCCc2ccccc2)c1` as the compound, how does the Activity read?
**A.** inactive

**Q.** How did the Activity turn out when `CC(C)(C)OC(=O)[C@@H](N)Cc1ccccc1` was run?
**A.** inactive

**Q.** `CC(C)(C)OC(=O)[C@H](CCc1ccccc1)NC(=O)c1ccc(N)c(OCCc2cccc(O)c2)c1` was tested. Which Activity did it give?
**A.** Active

**Q.** With `CC(C)(C)NC(=O)[C@H](CCc1ccccc1)NC(=O)c1ccc(N)c(CCc2ccc(O)cc2)c1` as the compound, how does the Activity read?
**A.** inactive

**Q.** For `CC(C)(C)COC(=O)[C@H](CCc1ccccc1)NC(=O)c1ccc(N)c(CCc2ccc(O)cc2)c1`, which Activity is on record?
**A.** inactive

**Q.** With `CC(C)(C)OC(=O)[C@H](CCc1ccccc1)NC(=S)c1ccc(N)c(CCc2ccc(O)cc2)c1` as the compound, how does the Activity read?
**A.** inactive

**Q.** `Nc1ccc(C(=O)N[C@@H](CCc2ccccc2)C(=O)O)cc1CCc1ccc(O)cc1` was tested. Which Activity did it give?
**A.** inactive

**Q.** With `CC(C)(C)OC(=O)[C@H](CCc1ccccc1)NCc1ccc(N)c(CCc2ccc(O)cc2)c1` as the compound, how does the Activity read?
**A.** inactive

**Q.** Which Activity does the source give for `CC(C)(C)OC(=O)[C@H](CCc1ccccc1)NC(=O)c1ccc(N)c(Sc2ccc(O)cc2)c1` here?
**A.** inactive

**Q.** How did the Activity turn out when `CC(C)(C)OC(=O)[C@H](CCc1ccccc1)NC(=O)c1ccc(N)c(OCCc2ccc(O)c(Cl)c2)c1` was run?
**A.** inactive

**Q.** How did the Activity turn out when `CC(C)(C)OC(=O)[C@H](CCc1ccccc1)NC(=O)c1ccc(N)c(-c2ccc(O)cc2)c1` was run?
**A.** inactive

**Q.** Which Activity does the source give for `Nc1ccc(C(=O)N[C@@H](CCc2ccccc2)C(=O)O)cc1OCCc1ccc(O)cc1` here?
**A.** inactive

**Q.** For `CC(C)(C)OC(=O)[C@H](CCc1ccc(Cl)cc1)NC(=O)c1ccc(N)c(CCc2ccc(O)cc2)c1`, which Activity is on record?
**A.** inactive

**Q.** How did the Activity turn out when `CC(C)(C)OC(=O)[C@H](CCc1ccccc1)NC(=O)c1ccc(N)c(OCCCCc2ccc(O)cc2)c1` was run?
**A.** inactive

**Q.** How did the Activity turn out when `CC(C)(C)OC(=O)[C@H](CCc1ccccc1)NC(=O)c1ccc(N)c(C#Cc2ccc(O)cc2)c1` was run?
**A.** inactive

**Q.** For `Nc1ccc(C(=O)N[C@@H](CCc2ccccc2)C(=O)OC23CC4CC(CC(C4)C2)C3)cc1CCc1ccc(O)cc1`, which Activity is on record?
**A.** inactive

**Q.** `CSCC[C@H](N)C(=O)OC(C)(C)C` was tested. Which Activity did it give?
**A.** inactive

**Q.** For `CC(C)(C)OC(=O)[C@H](CCc1ccccc1)NC(=O)c1ccc(N)c(OCCc2ccc(O)c(F)c2)c1`, which Activity is on record?
**A.** inactive

**Q.** How did the Activity turn out when `CC(C)(C)OC(=O)[C@H](CCc1ccccc1)NC(=O)c1cccc(CCc2ccc(O)cc2)c1` was run?
**A.** inactive

**Q.** With `CCCCCCCCNC(=O)[C@H](CCc1ccccc1)NC(=O)c1ccc(N)c(CCc2ccc(O)cc2)c1` as the compound, how does the Activity read?
**A.** inactive

**Q.** Which Activity does the source give for `CC(C)(C)OC(=O)[C@H](CCc1ccccc1)NC(=O)c1ccc(N)c(CCc2ccccc2)c1` here?
**A.** inactive

**Q.** With `CC(C)(C)OC(=O)[C@H](CCc1ccc(F)cc1)NC(=O)c1ccc(N)c(CCc2ccc(O)cc2)c1` as the compound, how does the Activity read?
**A.** Active

**Q.** For `CCCCCCCCCCNC(=O)[C@H](CCc1ccccc1)NC(=O)c1ccc(N)c(CCc2ccc(O)cc2)c1`, which Activity is on record?
**A.** inactive

**Q.** With `CCCCCCNC(=O)[C@H](CCc1ccccc1)NC(=O)c1ccc(N)c(CCc2ccc(O)cc2)c1` as the compound, how does the Activity read?
**A.** Active

**Q.** With `N[C@@H](Cc1ccc2ccccc2c1)C(=O)Nc1ccc(C(=O)N[C@@H](CCc2ccccc2)C(=O)O)cc1OCCc1ccc(O)cc1` as the compound, how does the Activity read?
**A.** Active
